Experimental data reported in ChEMBL document CHEMBL1154614, “Synthesis and evaluation of stable bidentate transition metal complexes of 1-(chloromethyl)-5-hydroxy-3-(5,6,7-trimethoxyindol-2-ylcarbonyl)-2,3-dihydro-1H-pyrrolo[3,2-f]quinoline (seco-6-azaCBI-TMI) as hypoxia selective cytotoxins” (J Med Chem, 2009).

Columns and labels:
[1] = Solubility in alpha-MEM in presence of FCS; type: physicochemical; conditions: alpha-MEM with FCS
CHO-AA8 = assay: Cytotoxicity against hamster AA8 cells after 4 hrs under aerobic conditions; type: cell-based; conditions: Cricetulus griseus, CHO-AA8, 4 h
Procedure, shortened: (§1)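 Attached log-phase cells exposed to compound for 4 h under aerobic conditions; compounds formulated in DMSO, final DMSO <1%. IC50 = concentration giving 50% inhibition of cell proliferation. Mean ± SEM of >2 determinations.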

UV4 = assay: Cytotoxicity against hamster UV4 cells after 4 hrs under aerobic conditions; type: cell-based; conditions: Cricetulus griseus, UV4, 4 h; procedure, shortened: as §1
[2] = Cytotoxicity against mouse EMT6V cells after 4 hrs under aerobic conditions; type: functional, cell-based; procedure, shortened: as §1
SK-OV-3 [3] = assay: Cytotoxicity against human SKOV3 cells after 4 hrs under aerobic conditions; type: functional, cell-based; conditions: SK-OV-3, 4 h; procedure, shortened: as §1
SK-OV-3 [4] = assay: Hypoxic cytotoxicity ratio, ratio of IC50 for human SKOV3 cells under aerobic condition to IC50 for human SKOV3 cells after 4 hrs under hypoxic condition; type: functional
Procedure, shortened: (§2)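 Attached log-phase cells given 4 h compound exposure in parallel under oxic and hypoxic conditions; compounds in DMSO, final DMSO <1%. IC50 for inhibition of cell proliferation. Ratio = aerobic IC50/hypoxic IC50, calculated within each experiment.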

A549 [5] = assay: Cytotoxicity against human A549 cells after 4 hrs under aerobic conditions; type: functional, cell-based; conditions: A549, 4 h; procedure, shortened: as §1
A549 [6] = assay: Hypoxic cytotoxicity ratio, ratio of IC50 for human A549 cells under aerobic condition to IC50 for human A549 cells after 4 hrs under hypoxic condition; type: functional; procedure, shortened: as §2

## CN(C)CCOc1ccc2[nH]c(C(=O)N3CC(CCl)c4c3cc(O)c3ncccc43)cc2c1 (stereo not given)
[1]
  solubility: 32 µM
CHO-AA8
  IC50: 4.4 nM
UV4
  IC50: 1.7 nM
[2]
  IC50: 0.74 nM
SK-OV-3 [3]
  IC50: 6.9 nM
SK-OV-3 [4]
  Ratio IC50: 0.56
A549 [5]
  IC50: 1.3 nM
A549 [6]
  Ratio IC50: 1.11

## COc1ccc(/C=C/C(=O)N2CC(CCl)c3c2cc(O)c2ncccc32)cc1 (stereo not given)
[1]
  solubility: 40 µM
SK-OV-3 [3]
  IC50: 0.29 nM
A549 [5]
  IC50: 0.09 nM

## COc1ccc(/C=C/C(=O)N2CC(CCl)c3c2cc(O)c2ncccc32)cc1O (stereo not given)
[1]
  solubility: 110 µM
SK-OV-3 [3]
  IC50: 0.17 nM
A549 [5]
  IC50: 0.18 nM

## COc1cc2cc(C(=O)N3C[C@@H](CCl)c4c3cc(O)c3ncccc43)[nH]c2c(OC)c1OC
CHO-AA8
  IC50: 0.07 nM
UV4
  IC50: 0.04 nM
[2]
  IC50: 0.03 nM
SK-OV-3 [3]
  IC50: 0.11 nM
A549 [5]
  IC50: 0.04 nM

## CN(C)CCOc1ccc(/C=C/C(=O)N2CC(CCl)c3c2cc(O)c2ncccc32)cc1 (stereo not given)
[1]
  solubility: 860 µM
CHO-AA8
  IC50: 2.6 nM
UV4
  IC50: 0.73 nM
[2]
  IC50: 0.58 nM
SK-OV-3 [3]
  IC50: 1.9 nM
SK-OV-3 [4]
  Ratio IC50: 0.65
A549 [5]
  IC50: 0.92 nM
A549 [6]
  Ratio IC50: 0.86

## COc1ccc2[nH]c(C(=O)N3CC(CCl)c4c3cc(O)c3ncccc43)cc2c1 (stereo not given)
[1]
  solubility: 110 µM
SK-OV-3 [3]
  IC50: 0.27 nM
SK-OV-3 [4]
  Ratio IC50: 0.91
A549 [5]
  IC50: 0.08 nM
A549 [6]
  Ratio IC50: 1.51

## COc1cc2cc(C(=O)N3C[C@H](CCl)c4c3cc(O)c3ncccc43)[nH]c2c(OC)c1OC
CHO-AA8
  IC50: 22 nM
UV4
  IC50: 4.6 nM
[2]
  IC50: 7.3 nM
SK-OV-3 [3]
  IC50: 8.5 nM
A549 [5]
  IC50: 8.8 nM

## COc1cc2cc(C(=O)N3CC(CCl)c4c3cc(O)c3ncccc43)[nH]c2c(OC)c1OC (racemic)
[1]
  solubility: 30 µM
CHO-AA8
  IC50: 0.14 nM
UV4
  IC50: 0.07 nM
[2]
  IC50: 0.05 nM
SK-OV-3 [3]
  IC50: 0.26 nM
SK-OV-3 [4]
  Ratio IC50: 0.69
A549 [5]
  IC50: 0.06 nM
A549 [6]
  Ratio IC50: 0.76
